What was measured:
[1] = target: Endochitinase B1 (Aspergillus fumigatus, UniProt Q873X9); experiment: Inhibition of Aspergillus fumigatus ChitinaseB1 expressed in Escherichia coli using 4-methyumbelliferyl-beta-B-N,N'-diacetylchitobiose after 10 mins
Method in brief: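 Recombinant AfChiB1, expressed and purified as reported earlier, assayed with fluorogenic 4MU-GlcNAc2 substrate. IC50 obtained from triplicate measurements at each inhibitor concentration.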

[2] = Inhibition of human chitotriosidase using 4-methyumbelliferyl-beta-B-N,N'-triacetylchitotriose as substrate after 10 mins
Method in brief: (§1)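 Enzymes (AfChiA1; human chitotriosidase) expressed and purified as reported earlier, assayed with fluorogenic 4MU-GlcNAc3 substrate. IC50 from triplicate measurements at each inhibitor concentration.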

[3] = target: T1, Endochitinase A1 (Aspergillus fumigatus, UniProt Q873Y0); experiment: Inhibition of Aspergillus fumigatus chitinaseA1 using 4-methyumbelliferyl-beta-B-N,N'-triacetylchitotriose as substrate after 10 mins; method in brief: as §1
T1 sequence (Q873Y0 whole entry): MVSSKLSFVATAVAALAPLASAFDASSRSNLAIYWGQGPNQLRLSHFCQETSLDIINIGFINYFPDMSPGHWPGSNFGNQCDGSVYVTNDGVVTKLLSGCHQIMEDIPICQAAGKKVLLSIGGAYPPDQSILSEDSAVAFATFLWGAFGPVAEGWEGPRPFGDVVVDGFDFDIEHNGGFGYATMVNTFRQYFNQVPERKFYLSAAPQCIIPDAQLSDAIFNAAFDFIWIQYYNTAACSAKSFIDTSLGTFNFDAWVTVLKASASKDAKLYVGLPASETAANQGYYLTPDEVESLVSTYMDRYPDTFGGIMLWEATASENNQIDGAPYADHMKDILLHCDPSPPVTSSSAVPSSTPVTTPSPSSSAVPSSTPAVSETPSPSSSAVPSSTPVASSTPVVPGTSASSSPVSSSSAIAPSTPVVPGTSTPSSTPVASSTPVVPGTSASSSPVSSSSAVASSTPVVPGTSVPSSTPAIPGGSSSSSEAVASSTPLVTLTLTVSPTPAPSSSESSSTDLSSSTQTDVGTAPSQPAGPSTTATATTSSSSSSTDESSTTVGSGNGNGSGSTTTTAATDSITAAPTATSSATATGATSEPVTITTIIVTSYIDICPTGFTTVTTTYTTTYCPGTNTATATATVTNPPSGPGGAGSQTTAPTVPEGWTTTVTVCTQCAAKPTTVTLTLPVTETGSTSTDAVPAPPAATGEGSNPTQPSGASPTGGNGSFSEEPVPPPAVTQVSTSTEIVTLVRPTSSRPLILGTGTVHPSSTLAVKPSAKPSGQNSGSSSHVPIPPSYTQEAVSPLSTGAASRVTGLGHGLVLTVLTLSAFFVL

[4] = target: Acidic mammalian chitinase (Mus musculus, UniProt Q91XA9); experiment: Inhibition of AMCase in BALB/c mouse lung homogenate using 4-methyumbelliferyl-beta-B-N,N'-diacetylchitobiose after 10 mins
Method in brief: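 AMCase activity taken from lung homogenate of female BALB/C mice; 100 mg lung lobe tissue homogenized in HBSS. Substrate 4MU-GlcNAc2, fluorogenic 4-methylumbelliferone release. IC50 from triplicate measurements at each inhibitor concentration.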

Sequence of Acidic mammalian chitinase (Q91XA9 whole entry): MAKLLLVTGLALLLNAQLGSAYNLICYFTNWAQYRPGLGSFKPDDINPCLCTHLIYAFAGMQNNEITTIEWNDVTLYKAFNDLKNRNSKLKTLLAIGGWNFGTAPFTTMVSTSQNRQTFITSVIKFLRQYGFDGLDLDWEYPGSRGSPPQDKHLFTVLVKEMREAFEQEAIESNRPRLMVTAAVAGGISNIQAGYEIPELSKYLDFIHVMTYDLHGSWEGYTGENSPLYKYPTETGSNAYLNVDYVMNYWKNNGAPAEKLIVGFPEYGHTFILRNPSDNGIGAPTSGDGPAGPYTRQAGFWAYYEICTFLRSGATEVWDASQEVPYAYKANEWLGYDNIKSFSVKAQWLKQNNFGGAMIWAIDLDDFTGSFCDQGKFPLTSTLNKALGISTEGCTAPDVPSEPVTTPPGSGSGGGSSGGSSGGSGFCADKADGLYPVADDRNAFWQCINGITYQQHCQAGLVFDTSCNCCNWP

| IC50 [1] [µM] | IC50 [2] [µM] | IC50 [3] [µM] | IC50 [4] [µM] | SMILES |
| --- | --- | --- | --- | --- |
| 9 | 91 | > 1000 |  | Cn1cnc2c1c(=O)n(CCCCn1c(=O)c3c(ncn3C)n(C)c1=O)c(=O)n2C [BISDIONIN D] |
| 5.7 | 260 | 820 |  | Cn1cnc2c1c(=O)n(CCCCCn1c(=O)c3c(ncn3C)n(C)c1=O)c(=O)n2C [BISDIONIN E] |
| 4.8 | 110 | > 1000 | 90 | Cn1cnc2c1c(=O)n(CCn1c(=O)c3c(ncn3C)n(C)c1=O)c(=O)n2C [BISDIONIN B] |
| 0.2 | 8.3 | > 1000 | 3.4 | Cn1cnc2c1c(=O)n(CCCn1c(=O)c3c(ncn3C)n(C)c1=O)c(=O)n2C [BISDIONIN C] |
